Results filed as inconclusive are left out.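 Rule for the calls, unless noted: active = cell viability at or below a set limit in both duplicate runs, the limit being the all-compound median minus 4 SD (cut at about 23% in these data, passing the limit was not always enough); inconclusive = no clear call, values can overlap the other calls; inactive = the rest.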
Key:
[1] = S. cerevisiae growth inhibition in permissive medium (OD615), pilot counter-assay for S. cerevisiae lifespan shortening project, permissive growth control (AID 705;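 active = growth inhibition above 25% in both replicates, a cutoff set 3 SD above the mean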); conditions: OD615, 24 h, at 10 µM, active compounds read high
How it was run: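 assay system = Saccharomyces cerevisiae strain carrying genetically modified DeaD replicative-lifespan system | medium = SC raffinose/galactose permissive medium | dosing = 10 µM single dose, 0.25% DMSO | schedule = 24 h compound exposure at 30 °C after 4 h pre-growth | measured by = OD at 615 nm | read-out basis = growth inhibition from lowered OD615 after 24 h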

[2] = S. cerevisiae growth inhibition in restrictive medium, OD615, pilot screen, restrictive growth control, yeast lifespan reduction project (AID 706;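 active = growth inhibition above a set limit, 3 SD over mean compound inhibition, in both replicates, cut at about 43% in these data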;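 note: modified DeaD lifespan yeast strain shifted to restrictive glucose medium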); conditions: OD615, 48 h, at 10 µM, active compounds read high
How it was run: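 Buffer or medium: CSMM-D glucose medium. Material: genetically modified Saccharomyces cerevisiae, DeaD replicative lifespan assay strain. Times: 48 h compound exposure at 30 °C. Measured by: optical density at 615 nm.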

[3] = doxorubicin toxicity protection in MRP-1 cells – H69AR cells, CellTiter-Glo, duplicate, MRP-1 activator project, pilot screen (AID 807;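 active = viability increase at or above a cutoff of the median across tested compounds plus 3 SD, cut at about 8.5% in these data, passing the limit was not always enough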;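 note: compound pretreatment 18-22 h then 72 h combined with doxorubicin; 0% = doxorubicin alone and 100% = vehicle without doxorubicin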); conditions: H69AR viability with doxorubicin, CellTiter-Glo luminescence; at 10 µM; active compounds read high
[4] = viability of HCT116 without oncogenic beta-catenin – human colon tumor cells, pilot screen (AID 823); conditions: HCT116 beta-catenin knockout viability, CellTiter-Glo, 60 h; at 10 µM; active compounds read low;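 note: 0% = wells killed by 20 µM Hyamine and 100% = untreated DMSO cell wells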
[5] = viability of PTEN-null HCT116 cells – cell-based, HCT116 clonal line, CellTiter-Glo, pilot screen (AID 824;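 active = viability at or below 27.92% in each of two runs, the all-compound median minus 4 SD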;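 note: 0% = 20 µM Hyamine control and 100% = vehicle cell control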); conditions: HCT116 PTEN-deleted viability, 60 h, at 10 µM, active compounds read low
[6] = RAM pathway blockade in budding yeast – dse1pr::URA3 reporter, 5-FOA selection, pilot screen (AID 869;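 active = inhibition over a set limit, the all-compound mean plus 3 SD, in both replicate runs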;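 note: 0% = DMSO wells with no growth and 100% = 10 µM 1-NA-PP1 with full growth; RAM network block rescues cells from 5-FOA so hits raise OD615 growth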); conditions: S. cerevisiae dse1pr::URA3 5-FOA growth, OD615, 2 d; at 10 µM; active compounds read high; strain carries analog-sensitive mutant Cbk1 kinase
[7] = RAM signaling pathway blockade in yeast – S. cerevisiae, Pdr1DBD-CYC8 efflux-inhibited sensitized strain, primary screen (AID 1298;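 active = RAM network inhibition above 8.4% in each of two replicates, 3 SD over the compound average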;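 note: 0% = DMSO untreated cells without growth and 100% = 10 µM 1-NA-PP1 full growth; higher means more yeast growth rescued from 5-FOA killing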); conditions: S. cerevisiae cbk1-as DSE1-URA3 strain, 5-FOA growth OD615, 2 d; at 50 µM; active compounds read high

COc1ccc(NC(=O)C2CCN(S(=O)(=O)c3cccc4cccnc34)CC2)cc1
inactive: growth inhibition [1] -4.51% | growth inhibition [2] 3.15% | viability increase [3] 1.75% | viability [4] 102% | viability [5] 101% | inhibition [6] 2.21% | RAM network inhibition [7] 0.67%

COc1cccc(C2(O)CCN(C(=O)c3cccs3)CC2)c1
inactive: growth inhibition [1] -9.43% | growth inhibition [2] 6.06% | viability increase [3] 0.71% | viability [4] 91.5% | viability [5] 97% | inhibition [6] 1.58% | RAM network inhibition [7] 5.17%

CCOC(=O)CN1c2ccccc2NC(=O)CC1C (stereo not given)
inactive: growth inhibition [1] -5.11% | growth inhibition [2] -4.52% | viability increase [3] -4.06% | viability [4] 101% | viability [5] 98.9% | inhibition [6] 0.895% | RAM network inhibition [7] -0.43%

CC(=O)NCCc1cc2ccc(C)c(C)c2[nH]c1=O
inactive: growth inhibition [1] -14.9% | growth inhibition [2] -18.7% | viability increase [3] -1.53% | viability [4] 103% | viability [5] 97% | inhibition [6] 1.05% | RAM network inhibition [7] 0.37%

NC(=O)C1CCN(C(=O)CN(c2cccc(C(F)(F)F)c2)S(=O)(=O)c2ccccc2)CC1
inactive: growth inhibition [1] -10.2% | growth inhibition [2] -14.5% | viability increase [3] -1.48% | viability [4] 99.7% | viability [5] 94.7% | inhibition [6] 2.27% | RAM network inhibition [7] 4.31%

CCn1nnnc1-c1ccc(OC)c(S(=O)(=O)NCCc2ccccc2)c1
inactive: growth inhibition [1] 2.78% | growth inhibition [2] 2.87% | viability increase [3] 0.85% | viability [4] 93.5% | viability [5] 97.3% | inhibition [6] 0.03% | RAM network inhibition [7] 1.98%

O=C(NCc1ccccn1)c1cc2ccccn2n1
inactive: growth inhibition [1] -2.5% | growth inhibition [2] 0.82% | viability increase [3] -0.01% | viability [4] 104% | viability [5] 102% | inhibition [6] 0.245% | RAM network inhibition [7] 3.25%

CCCn1c(CCC(=O)O)ccc1-c1cccs1
inactive: growth inhibition [1] 5.45% | growth inhibition [2] 7.04% | viability increase [3] -2.75% | viability [4] 93.4% | viability [5] 102% | inhibition [6] 0.78% | RAM network inhibition [7] -0.03%

CC(Oc1ccccc1)C(=O)OCC(=O)NC(=O)NCc1ccco1 (stereo not given)
inactive: growth inhibition [1] -5% | growth inhibition [2] -0.75% | viability increase [3] -1.78% | viability [4] 97.9% | viability [5] 97.2% | inhibition [6] 3.58% | RAM network inhibition [7] 2.68%

CCCS(=O)(=O)c1nc(S(=O)(=O)c2ccc(C)cc2)c(NCCCN2CCOCC2)s1
inactive: growth inhibition [1] 0.84% | growth inhibition [2] -0.48% | viability increase [3] -1.8% | viability [4] 91.8% | viability [5] 99.9% | inhibition [6] 0.475% | RAM network inhibition [7] 5.15%

CCC(=O)Nc1c(OC(=O)CC)ccc2c(C)cc(=O)oc12
inactive: growth inhibition [1] 5.45% | growth inhibition [2] 4.76% | viability increase [3] -2.02% | viability [4] 105% | viability [5] 88.7% | inhibition [6] 0.835% | RAM network inhibition [7] -0.83%

Cc1nc(C)c(C(=O)Nc2ccccc2)s1
inactive: growth inhibition [1] -0.755% | growth inhibition [2] -6.96% | viability increase [3] -0.17% | viability [4] 98.4% | viability [5] 88.3% | inhibition [6] 0.68% | RAM network inhibition [7] 3.02%

COc1ccc(N2Cc3cccc(C(=O)N4CCN(C(=O)c5ccco5)CC4)c3C2=O)cc1
inactive: growth inhibition [1] 3.88% | growth inhibition [2] 11.3% | viability increase [3] -1.86% | viability [4] 99.3% | viability [5] 91% | inhibition [6] 2.62% | RAM network inhibition [7] 3.36%

COCc1cc(C)nc(SCC(=O)Nc2cccc3cccnc23)c1C#N
inactive: growth inhibition [1] -15.3% | growth inhibition [2] -12.6% | viability increase [3] -1.44% | viability [4] 88.1% | viability [5] 86.4% | inhibition [6] 1.2% | RAM network inhibition [7] 8.57%

CCCOc1nc2c(c(=O)n(C)c(=O)n2C)n1CCC
inactive: growth inhibition [1] -7.2% | growth inhibition [2] -10.2% | viability increase [3] -2.13% | viability [4] 82.2% | viability [5] 86.6% | inhibition [6] 1.4% | RAM network inhibition [7] -0.88%

c1ccc(CNc2ncnc3c2ncn3C2CCCCO2)cc1 (stereo not given)
inactive: growth inhibition [1] -5.22% | growth inhibition [2] -8.96% | viability increase [3] -1.76% | viability [4] 101% | viability [5] 98% | inhibition [6] 1.25% | RAM network inhibition [7] 5.84%

CCOC(=O)C(C)n1cnc2c(nnn2-c2cccc(Cl)c2)c1=O (stereo not given)
inactive: growth inhibition [1] -4.37% | growth inhibition [2] -3.95% | viability increase [3] 1.78% | viability [4] 102% | viability [5] 92.6% | inhibition [6] 2.58% | RAM network inhibition [7] 4.24%

Cn1c(C(=O)NCCCN2CCOCC2)cc2c(=O)n(C)c3ccccc3c21
inactive: growth inhibition [1] 0.23% | growth inhibition [2] -0.345% | viability increase [3] -4.09% | viability [4] 100% | viability [5] 91.5% | inhibition [6] 1.67% | RAM network inhibition [7] -0.72%

CCc1ccc2[nH]cc(C(=O)OCCOC)c(=O)c2c1
inactive: growth inhibition [1] -19.9% | growth inhibition [2] 0.075% | viability increase [3] -1.15% | viability [4] 88% | viability [5] 87.5% | inhibition [6] 1.91% | RAM network inhibition [7] 1.6%

Clc1ccc(CSc2nnc(-c3ccccn3)n2Cc2ccco2)c(Cl)c1
inactive: growth inhibition [1] -2.3% | growth inhibition [2] 11.9% | viability increase [3] -3.47% | viability [4] 70.2% | viability [5] 64.1% | inhibition [6] 1.68% | RAM network inhibition [7] 7.51%

COc1ccccc1OCC(=O)NC1CCCCCC1
inactive: growth inhibition [1] -5.33% | growth inhibition [2] -8.23% | viability increase [3] -0.27% | viability [4] 96.3% | viability [5] 88.8% | inhibition [6] -0.49% | RAM network inhibition [7] 0.78%

CC(NC(=O)c1ccco1)C(c1cccs1)N1CCOCC1 (stereo not given)
inactive: growth inhibition [1] -6.95% | growth inhibition [2] 7.38% | viability increase [3] -2.37% | viability [4] 101% | viability [5] 99.5% | inhibition [6] 0.88% | RAM network inhibition [7] 1.38%

O=C(CNC(=O)c1cnccn1)Nc1ccc(F)c(F)c1F
inactive: growth inhibition [1] -8.69% | growth inhibition [2] 2.7% | viability increase [3] 1.31% | viability [4] 99.9% | viability [5] 92.8% | inhibition [6] 2.68% | RAM network inhibition [7] 7.87%

COc1ccc(C2C3=C(Nc4ncnn42)c2ccccc2CCC3)cc1 (stereo not given)
inactive: growth inhibition [1] -12.5% | growth inhibition [2] -17.7% | viability increase [3] -1.45% | viability [4] 91.7% | viability [5] 89.1% | inhibition [6] 1.9% | RAM network inhibition [7] 3.32%

Cc1ccc2oc(=O)c3cc(C(=O)N4CCN(C(=O)c5ccco5)CC4)sc3c2c1
inactive: growth inhibition [1] -9.32% | growth inhibition [2] -1.79% | viability increase [3] -2.75% | viability [4] 102% | viability [5] 99.5% | inhibition [6] 2.8% | RAM network inhibition [7] 3.77%

Source: PubChem BioAssay
